Results from different studies.
Each line is one published result; the experiments were not run side by side.
Organism: Mycobacterium tuberculosis
Observed: microbial growth

For `CCC1CCC2(CC1)SCC(=O)N2NC(=O)c1[nH]c2ccc(Cl)cc2c1-c1ccccc1` (centres unmarked), the MIC was 250 µM (ATCC27294 H37RV).
For `O=[N+]([O-])c1ccc(/C(O)=C/C(=S)S)cc1`, the MIC was 7.8 µg/mL (ATCC27294 H37RV; 8 days).
The MIC of `CC(C)=CCC/C(C)=C/COCCOC1C2CC3CC(C2)CC1C3` (centres unmarked) is reported as 50 µg/mL.
`O=C(NN1C(=O)CSC12CCC(c1ccccc1)CC2)c1[nH]c2ccc(Cl)cc2c1-c1ccccc1` (centres unmarked) gave an MIC of 3.9 µM (ATCC27294 H37RV).
For `Cc1cc(N)c2ccccc2[n+]1CCCCCCCCCC[n+]1c(C)cc(N)c2ccccc21`, the MIC was 1.2 µg/mL (broth dilution).
The MIC of `CC(C)[C@H]1CO[C@]23CCN(Cc4ccc(C(F)(F)F)cc4)C[C@H]2CCC(=O)N13` is reported as 0.13 µM (resazurin; H37RV; 7 days).
The MIC of `Cc1ccc(C)n1-c1ccc(C(=O)NNC=O)cc1` is reported as 4 µg/mL (broth dilution; H37RV; 21 days).
`COC(=O)c1cc(-c2cccc(NC(=O)Nc3ccccc3F)c2)on1` gave an MIC of 2 µg/mL (ATCC27294 H37RV; 7 days).
`CO[C@H]1/C=C/O[C@@]2(C)Oc3c(C)c(O)c4c(O)c(c(/C=N/N5CCN(C)CC5)c(O)c4c3C2=O)NC(=O)/C(C)=C\C=C\[C@H](C)[C@H](O)[C@@H](C)[C@@H](O)[C@@H](C)[C@H](OC(C)=O)[C@@H]1C` has an MIC of 0.009 µM (H37RV).
With `Cc1cc(C)n(C(=O)c2ccc(-n3c(C)ccc3C)cc2)n1` the MIC was 8 µg/mL (broth dilution; H37RV; 21 days).
For `CN(C)c1ccc(C=NC2=NN(c3ccccc3)C(=O)C2=NNc2nc(-c3ccccc3)cs2)cc1`, the MIC was 6.25 µg/mL (resazurin; H37RV).
For `[H]/N=C(/N)N[C@H]1[C@H](O)[C@@H](O)[C@H](O[C@@H]2O[C@@H](C)[C@](O)(C=O)[C@H]2O[C@@H]2O[C@@H](CO)[C@H](O)[C@@H](O)[C@@H]2NC)[C@@H](N/C(N)=N\[H])[C@@H]1O`, the MIC was 1.5 µM (H37RV; 5 days).
`CC(C)[C@H]1CO[C@]23CCN(Cc4ccccc4)C[C@H]2CCC(=O)N13` has an MIC of 7.3 µM (H37RV; 7 days).
`C[C@H]1c2cccc(O)c2C(=O)C2=C(O)[C@]3(O)C(=O)C(C(N)=O)=C(O)[C@@H](N(C)C)[C@@H]3[C@@H](O)[C@@H]21` has an MIC of 1 µg/mL (resazurin; H37RA; 14 days).
With `COC(=O)c1cc(-c2cccc(NC(=S)NC3CCCCC3)c2)on1` the MIC was 2 µg/mL (ATCC27294 H37RV; 7 days).
`Cc1c(Cc2ccc(F)cc2F)c(=O)n2c([nH]c3ccccc32)c1C#N` has an MIC of 1 µg/mL (broth dilution; H37RV).
`Cc1ccn2c(C(=O)NCc3ccc(S(F)(F)(F)(F)F)cc3)c(C)nc2c1` has an MIC of 0.25 µM (H37RV; 5 days).
`NNC(=O)c1ccncc1` has an MIC of 0.05 µg/mL (resazurin; H37RA; 14 days).
The MIC of `CC(C)[C@H]1CO[C@]23CCN(Cc4ccc(OC(F)(F)F)cc4)C[C@H]2CCC(=O)N13` is reported as 0.17 µM (resazurin; H37RV; 7 days).
The MIC of `O=C1NN=C(N=Cc2ccccc2O)C1=NNn1c(-c2ccccc2)nc2ccccc2c1=O` is reported as 13.8 µM (resazurin; H37RV).
For `CCOC(=O)c1cc(-c2cccc(NC(=O)Nc3ccc(Cl)c(Cl)c3)c2)on1`, the MIC was 1 µg/mL (ATCC27294 H37RV; 7 days).
`C[C@@H]1CN(c2nc(=O)c3cc(C(F)(F)F)cc(C#N)c3s2)[C@@H](C)CN1CC1CCCCC1` has an MIC of greater than 2 µM (resazurin; H37RV).
For `O=C(NN1C(=O)CSC12CCCC2)c1[nH]c2ccc(Cl)cc2c1-c1ccccc1`, the MIC was 1000 µM (ATCC27294 H37RV).
`Cc1c(Cc2ccc(Cl)c(Cl)c2)c(=O)n2c([nH]c3ccccc32)c1C#N` has an MIC of 0.5 µg/mL (broth dilution; H37RV).
`NNC(=O)c1ccncc1` has an MIC of 0.14 µM (W4).
`Cc1ccc2nc(C)c(C(=O)NCc3ccc(S(F)(F)(F)(F)F)cc3)n2c1` has an MIC of 0.014 µM (H37RV; 5 days).
With `CN[C@H](CC(C)C)C(=O)N[C@H]1C(=O)N[C@@H](CC(N)=O)C(=O)N[C@H]2C(=O)N[C@H]3C(=O)N[C@H](C(=O)N[C@H](C(=O)O)c4cc(O)cc(O)c4-c4cc3ccc4O)[C@H](O)c3ccc(c(Cl)c3)Oc3cc2cc(c3O[C@@H]2O[C@H](CO)[C@@H](O)[C@H](O)[C@H]2O[C@H]2C[C@](C)(N)[C@H](O)[C@H](C)O2)Oc2ccc(cc2Cl)[C@H]1O` the MIC was 12.5 µg/mL (H37RV; 14 days).
The MIC of `COC(=O)c1cc(-c2cccc(NC(=O)Nc3ccc(Cl)cc3)c2)on1` is reported as 2 µg/mL (ATCC27294 H37RV; 7 days).
`NNC(=O)c1ccncc1` gave an MIC of 0.05 µg/mL (ATCC27294 H37RV).
`CO[C@H]1/C=C/O[C@@]2(C)Oc3c(C)c(O)c4c(O)c(c(/C=N/N5CCN(C)CC5)c(O)c4c3C2=O)NC(=O)/C(C)=C\C=C\[C@H](C)[C@H](O)[C@@H](C)[C@@H](O)[C@@H](C)[C@H](OC(C)=O)[C@@H]1C` gave an MIC of 0.003 µM (H37RV; 5 days).
With `O=C(CCNS(=O)(=O)c1ccc([N+](=O)[O-])cc1)N1CCN(C(c2ccc(F)cc2)c2ccc(F)cc2)CC1` the MIC was 25 µg/mL (ATCC27294 H37RV).
The MIC of `C=C[C@@H](O)C#CC#C[C@@H](O)/C=C\CCCCCCC` is reported as 26.7 µg/mL (resazurin; ATCC27294 H37RV; 7 days).
The MIC of `CC1(C)S[C@@H]2[C@H](NC(=O)[C@H](N)c3ccccc3)C(=O)N2[C@H]1C(=O)O` is reported as 64 µg/mL (resazurin; H37RA; 14 days).
With `Cc1ccc(C)n1-c1ccc(-c2nnc(-c3ccc(N(C)C)cc3)[nH]2)cc1` the MIC was 16 µg/mL (broth dilution; H37RV; 21 days).
`COC(=O)c1cc(-c2cccc(NC(=O)Nc3ccccc3OC)c2)on1` has an MIC of 0.5 µg/mL (ATCC27294 H37RV; 7 days).
The MIC of `COc1ccc2cc(-c3nc(C(C)(C)C)[nH]c3-c3ccnc(N)c3)ccc2c1` is reported as 5.4 µM (ATCC27294 H37RV).
With `CNC(=O)c1cc(Oc2ccc(NC(=O)Nc3ccc(Cl)c(C(F)(F)F)c3)cc2)ccn1` the MIC was 25 µM (H37RV).
The MIC of `CO[C@H]1/C=C/O[C@@]2(C)Oc3c(C)c(O)c4c(O)c(c(/C=N/N5CCN(C)CC5)c(O)c4c3C2=O)NC(=O)/C(C)=C\C=C\[C@H](C)[C@H](O)[C@@H](C)[C@@H](O)[C@@H](C)[C@H](OC(C)=O)[C@@H]1C` is reported as 0.02 µg/mL.
`CC1CCCC2(C1)SC(C)C(=O)N2NC(=O)c1[nH]c2ccc(Cl)cc2c1-c1ccccc1` (centres unmarked) has an MIC of 500 µM (ATCC27294 H37RV).
`N#Cc1cc(C(F)(F)F)cc2c(=O)nc(N3CCN(CC4CC4)CC3)sc12` gave an MIC of greater than 2 µM (resazurin; H37RV).
With `COC(=O)c1cc(-c2cccc(NC(=O)Nc3ccc(Cl)c(C(F)(F)F)c3)c2)on1` the MIC was greater than 64 µg/mL (ATCC27294 H37RV; 7 days).
`O=[N+]([O-])c1cn2c(n1)OC[C@@H](OCc1ccc(N3CCCCC3)cc1)C2` gave an MIC of 0.4 to 0.8 µg/mL (H37RV).
`CC1CC(C)(C)CC2(C1)SCC(=O)N2NC(=O)c1[nH]c2ccc(Cl)cc2c1-c1ccccc1` (centres unmarked) gave an MIC of 500 µM (ATCC27294 H37RV).
For `O=C1C(=NNc2nc(-c3ccccc3)cs2)C(N=Cc2ccccc2)=NN1c1ccccc1`, the MIC was 6.25 µg/mL (resazurin; H37RV).
For `COC(=O)c1cc(-c2cccc(NC(=S)Nc3ccc([N+](=O)[O-])cc3)c2)on1`, the MIC was 2 µg/mL (ATCC27294 H37RV; 7 days).
For `Cc1ccc(C)n1-c1ccc(-c2nnc(-c3c(Cl)cccc3Cl)[nH]2)cc1`, the MIC was 8 µg/mL (broth dilution; H37RV; 21 days).
`O=C1C(=NNc2nc(-c3ccccc3)cs2)C(N=Cc2cccc(Cl)c2)=NN1c1ccccc1` has an MIC of 12.9 µM (resazurin; H37RV; 5 days).
`COC(=O)c1cc(-c2cccc(NC(=O)Nc3ccc(C)cc3)c2)on1` gave an MIC of 0.5 µg/mL (ATCC27294 H37RV; 7 days).
For `[H]/N=C(/N)N[C@H]1[C@H](O)[C@@H](O)[C@H](O[C@@H]2O[C@@H](C)[C@](O)(C=O)[C@H]2O[C@@H]2O[C@@H](CO)[C@H](O)[C@@H](O)[C@@H]2NC)[C@@H](N/C(N)=N\[H])[C@@H]1O`, the MIC was 6.25 µg/mL (resazurin; H37RV).
For `CC(C)=CCCC(C)CC1CC(=O)c2ccc(O)cc2O1` (centres unmarked), the MIC was 100 µg/mL (broth dilution; H37RV).
